Data set [1] concerns Mus musculus. The data set is described as follows: Antinociceptive activity in icv dosed C57BL/6J mouse assessed as latency to withdrawal tail after 30 mins by 55 degC warm-water tail withdrawal assay. The class given is functional. In a few lines: (§1)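 Mouse 55 °C warm-water tail-withdrawal test with a baseline latency taken before dosing and a 15 s cut-off. Single i.c.v. injection of 5 µL into the lateral ventricle under light isoflurane. Latency measured at 10-min intervals, with dose–response values taken at peak: 20 min for peptides, 30 min for morphine. Mean % antinociception from 8 mice; ED₅₀ with 95% CI.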

In data set [2] the test system is Mus musculus. Nature of the data set: Antinociceptive activity in icv dosed C57BL/6J mouse assessed as latency to withdrawal tail administered first dose for 8 hrs followed by second dose measured after 30 mins by 55 degC warm-water tail withdrawal assay. The class given is functional. In outline: (§2)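 Acute tolerance in the mouse 55 °C warm-water tail-withdrawal test, 15 s cut-off. First i.c.v. dose at time 0 (morphine 3 nmol or test peptide 2 nmol), then a second i.c.v. dose of 0.1–100 nmol 8 h later. Latency read 30 min after the second dose for morphine and 20 min for the peptide. n = 8 mice per point; ED₅₀ with 95% CI by nonlinear regression.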

Data set [3] addresses T1, Delta-type opioid receptor (Homo sapiens, UniProt P41143). The data set is described as follows: Agonist activity at delta opioid receptor (unknown origin) expressed in CHO cells assessed as change in cell morphology at 3.3 uM measured over 30 mins by label free binding assay relative to DPDPE. It is filed as cell-based. In a few lines: (§3)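 Label-free biosensor (BIND) measuring cell spreading as increase in peak wavelength value. MOR in HEK293 cells, DOR in CHO cells, seeded 2 × 10⁴/well on fibronectin/collagen/albumin-coated plates and incubated overnight. Assay buffer was HBSS with 0.5–1% DMSO, equilibrated 30 min at room temperature before a baseline read. Compound added to a final 3.3 µM and read over 30 min. Response given as % of DAMGO 300 nM (MOR, n = 2) or DPDPE 10 nM (DOR, n = 4).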

Data set [4] relates to Mus musculus. Nature of the data set: Antinociceptive activity in mu opioid receptor knock out mouse assessed as latency to withdrawal tail at 100 nmol, icv after 30 mins by 55 degC warm-water tail withdrawal assay. It is filed as functional, organism-based. In outline: (§4)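 Tail-withdrawal test at 55 °C, read 30 min after i.c.v. dosing (100 or 30 nmol), in MOR KO or KOR KO mice. Wild-type C57BL/6J mice were instead pretreated with naltrindole 20 mg/kg, route given as i.p. in the methods and s.c. in the legend, 20 min before dosing. n = 8 mice; one-way ANOVA with Tukey's test.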

For data set [5], the target named is T1, Delta-type opioid receptor. Nature of the data set: Agonist activity at delta opioid receptor (unknown origin) expressed in CHO cells assessed as inhibition of forskolin-induced cAMP production at 500 nM after 30 mins by europium cryptate/d2 dye-based FRET analysis relative to DPDPE. The class given is functional, cell-based. In a few lines: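 DOR-expressing CHO cells, 20,000/well, exposed to test compound at 500 nM with 4 µM forskolin in PBS containing 1 mM IBMX for 30 min at room temperature. Cells then lysed with Europium cryptate and d2 acceptor reagents for 1 h, and cAMP read by FRET. Expressed as % of the 500 nM DPDPE response, n = 4.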
Background: cAMP levels reflect the balance of adenylyl cyclase and phosphodiesterase activity.

Data set [6] concerns Mus musculus. Nature of the data set: Antinociceptive activity in icv dosed C57BL/6J mouse assessed as latency to withdrawal tail after 20 mins by 55 degC warm-water tail withdrawal assay. It is filed as functional. In a few lines:
as §1

Data set [7] relates to Mus musculus. Nature of the data set: Antinociceptive activity in kappa opioid receptor knock out mouse assessed as latency to withdrawal tail at 100 nmol, icv after 30 mins by 55 degC warm-water tail withdrawal assay. The class given is functional, organism-based. In outline:
as §4

For another data set, the target named is Mu-type opioid receptor (Rattus norvegicus, UniProt P33535). Nature of the data set: Displacement of [3H]DAMGO from rat cortex mu opioid receptor after 30 mins by liquid scintillation counting analysis. In a few lines:
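Rat cortex membranes prepared in 50 mM Tris pH 7.4, spun 16,500 rpm for 10 min, and incubated 30 min at 37 °C. Competition against [³H]DAMGO. Assay ended by filtration on BSA-soaked GF/B filters. Ki values are means of two experiments.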
Background: In a radioligand displacement assay an active substance lowers the binding of a labelled ligand.

Data set [8] is described as follows: Half life in rat brain homogenate at 10 uM. It is filed as ADME, tissue-based. In outline: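 Peptide at a final 10 µM in rat brain homogenate (protein 21.2 mg/mL), incubated at 37 °C. Aliquots quenched in acetonitrile with internal standard in triplicate, centrifuged, and analysed by LC-MS/MS in MRM mode. Half-life from pseudo-first-order loss of the analyte/internal-standard ratio; mean of at least three experiments ± SEM.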

Data set [9] deals with Delta-type opioid receptor (Rattus norvegicus, UniProt P33533). The data set is described as follows: Displacement of [3H]DPDPE from rat cortex delta opioid receptor after 2.5 hrs by liquid scintillation counting analysis.
The target of data set [10] is Mu-type opioid receptor (Homo sapiens) (UniProt P35372). The data set is described as follows: Agonist activity at mu opioid receptor (unknown origin) expressed in HEK293 cells assessed as change in cell morphology at 3.3 uM measured over 30 mins by label free binding assay relative to DAMGO. The class given is cell-based. In outline: as §3
The subject of data set [11] is Mus musculus. The data set is described as follows: Antinociceptive activity in wild type C57BL/6J mouse assessed as latency to withdrawal tail at 100 nmol, icv treated with delta opioid receptor anatgonist naltrindole for 20 mins prior to compound treatment measured after 30 mins by 55 degC warm-water tail withdrawal assay. The class given is functional, organism-based. In a few lines:
as §4

The subject of data set [12] is Mus musculus. The data set is described as follows: Toxicity in C57BL/6J mouse assessed as impairment of locomotor co-ordination at 100 nmol, icv administered 15 mins prior to assessment in accelerated speed trials measured over 60 mins by rotorod test. The class given is organism-based. Conditions: in vivo, icv_or_intrathecal, 1 h. In a few lines: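 Rotorod test after seven habituation trials, the last used as baseline. Mice given vehicle (50% DMSO) or 100 nmol i.c.v. Latency to fall recorded over 60 min and expressed as % change from baseline per 10 min. 8–18 mice; two-way ANOVA.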
Background: In the rotarod test animals must keep their balance on a rotating rod.

For data set [13], the system named is Mus musculus. Nature of the data set: Antinociceptive activity in wild type C57BL/6J mouse assessed as latency to withdrawal tail at 30 nmol, icv treated with delta opioid receptor anatgonist naltrindole for 20 mins prior to compound addition measured after 30 mins by 55 degC warm-water tail withdrawal assay. The class given is functional, organism-based. In a few lines: as §4

Data set [14] addresses T1, Delta-type opioid receptor. The data set is described as follows: Agonist activity at delta opioid receptor (unknown origin) expressed in CHO cells assessed as change in cell morphology measured over 30 mins by label free binding assay. It is filed as cell-based. In outline:
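DOR-expressing CHO cells on coated plates in a label-free BIND biosensor, with the increase in peak wavelength value read over 30 min after compound addition. HBSS buffer with 0.5–1% DMSO, baseline read first. Points are means of two separate assays.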

The test system of data set [15] is Mus musculus. Nature of the data set: Antinociceptive activity in icv dosed C57BL/6J mouse assessed as latency to withdrawal tail administered first dose for 8 hrs followed by second dose measured after 20 mins by 55 degC warm-water tail withdrawal assay. It is filed as functional. In a few lines:
as §2

Data set [16] has as its system Mus musculus. Nature of the data set: Antinociceptive activity in kappa opioid receptor knock out mouse assessed as latency to withdrawal tail at 30 nmol, icv after 30 mins by 55 degC warm-water tail withdrawal assay. It is filed as functional, organism-based. In outline:
as §4

Data set [17] concerns Mus musculus. Nature of the data set: Inhibition of delta opioid receptor agonist SNC-80-induced antinociceptive activity in C57BL/6J mouse assessed as latency to withdrawal tail at 30 nmol, icv administered 90 mins prior to SNC-80 treatment measured after 40 mins by 55 degC warm-water tail withdrawal assay. The class given is functional, organism-based. In a few lines:
(§5)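 C57BL/6J mice given 30 nmol i.c.v. 90 min before morphine 10 mg/kg i.p., U50,488 10 mg/kg i.p., or SNC-80 100 nmol i.c.v. Tail-withdrawal at 55 °C measured 40 min after the agonist. n = 8 mice; Student's t-test.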

Data set [18] deals with Mus musculus. Nature of the data set: Antinociceptive activity in mu opioid receptor knock out mouse assessed as latency to withdrawal tail at 30 nmol, icv after 30 mins by 55 degC warm-water tail withdrawal assay. The class given is functional, organism-based. In a few lines: as §4
The subject of data set [19] is Mus musculus. The data set is described as follows: Inhibition of mu opioid receptor agonist morphine-induced antinociceptive activity in C57BL/6J mouse assessed as latency to withdrawal tail at 30 nmol, icv administered 90 mins prior to morphine treatment measured after 40 mins by 55 degC warm-water tail withdrawal assay. It is filed as functional, organism-based. In outline:
as §5

Data set [20] relates to Mus musculus. The data set is described as follows: Antinociceptive activity in C57BL/6J mouse assessed as latency to withdrawal tail at 100 nmol, icv measured up to 80 mins by 55 degC warm-water tail withdrawal assay. The class given is functional, organism-based. In outline: as §1
The subject of data set [21] is Mus musculus. The data set is described as follows: Inhibition of kappa opioid receptor agonist U50,488-induced antinociceptive activity in C57BL/6J mouse assessed as latency to withdrawal tail at 30 nmol, icv administered 90 mins prior to U50,488 treatment measured after 40 mins by 55 degC warm-water tail withdrawal assay. The class given is functional, organism-based. In a few lines: as §5

Activity calls are given as the source filed them. Where a SMILES comes first, the peptide text is derived from it. [ ]: non-standard residue; d: D form. ξ: configuration not given here. Dmt = Cc1cc(O)cc(C)c1C[C@H](N)C(=O)O; ξTiq(1-COOH) = O=C(O)C1NCCc2ccccc21

T1 sequence (P41143 whole entry): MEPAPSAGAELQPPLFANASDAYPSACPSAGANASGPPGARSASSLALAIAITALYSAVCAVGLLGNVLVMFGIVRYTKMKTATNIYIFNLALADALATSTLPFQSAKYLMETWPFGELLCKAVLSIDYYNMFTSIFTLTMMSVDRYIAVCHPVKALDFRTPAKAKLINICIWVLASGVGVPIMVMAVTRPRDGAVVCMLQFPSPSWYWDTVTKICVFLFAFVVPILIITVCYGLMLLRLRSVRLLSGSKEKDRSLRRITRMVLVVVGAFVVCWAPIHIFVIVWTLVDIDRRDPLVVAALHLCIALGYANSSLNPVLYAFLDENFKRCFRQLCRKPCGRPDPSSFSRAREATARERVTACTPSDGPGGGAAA
Sequence of Mu-type opioid receptor (Homo sapiens) (P35372 whole entry): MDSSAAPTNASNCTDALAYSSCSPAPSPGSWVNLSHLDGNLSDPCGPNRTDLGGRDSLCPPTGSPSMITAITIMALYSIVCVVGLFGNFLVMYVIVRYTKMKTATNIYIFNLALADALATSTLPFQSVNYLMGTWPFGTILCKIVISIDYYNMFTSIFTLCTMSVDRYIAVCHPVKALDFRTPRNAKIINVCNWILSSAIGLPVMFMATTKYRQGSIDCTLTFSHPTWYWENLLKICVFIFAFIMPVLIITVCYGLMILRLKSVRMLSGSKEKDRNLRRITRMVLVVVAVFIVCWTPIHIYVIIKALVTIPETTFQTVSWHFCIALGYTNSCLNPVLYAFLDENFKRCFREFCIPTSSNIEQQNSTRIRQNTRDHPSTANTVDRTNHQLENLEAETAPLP
Sequence of Delta-type opioid receptor (Rattus norvegicus, UniProt P33533) (P33533 whole entry): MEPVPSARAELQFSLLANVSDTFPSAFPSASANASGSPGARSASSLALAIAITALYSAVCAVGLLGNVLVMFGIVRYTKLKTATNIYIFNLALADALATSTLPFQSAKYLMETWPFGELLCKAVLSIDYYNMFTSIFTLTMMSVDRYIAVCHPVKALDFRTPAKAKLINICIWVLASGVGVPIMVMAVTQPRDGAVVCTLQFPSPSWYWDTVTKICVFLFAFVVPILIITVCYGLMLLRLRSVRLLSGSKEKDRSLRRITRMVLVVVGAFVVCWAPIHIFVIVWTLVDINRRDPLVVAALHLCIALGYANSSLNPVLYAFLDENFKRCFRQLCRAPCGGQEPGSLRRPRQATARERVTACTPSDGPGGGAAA
Sequence of Mu-type opioid receptor (P33535 whole entry): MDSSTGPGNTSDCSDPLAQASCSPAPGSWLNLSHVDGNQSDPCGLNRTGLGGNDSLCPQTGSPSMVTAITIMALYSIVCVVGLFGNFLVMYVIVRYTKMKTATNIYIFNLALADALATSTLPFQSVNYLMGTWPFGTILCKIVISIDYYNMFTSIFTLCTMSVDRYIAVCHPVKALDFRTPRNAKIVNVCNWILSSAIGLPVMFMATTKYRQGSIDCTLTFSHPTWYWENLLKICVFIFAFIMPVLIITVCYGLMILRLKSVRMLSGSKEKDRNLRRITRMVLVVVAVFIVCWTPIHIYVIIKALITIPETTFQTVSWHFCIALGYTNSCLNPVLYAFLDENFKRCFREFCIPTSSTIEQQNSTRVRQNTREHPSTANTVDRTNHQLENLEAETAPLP

Take `CN1CC[C@]23c4c5ccc(O)c4O[C@H]2[C@@H](O)C=C[C@H]3[C@H]1C5` [MORPHINE]: in the data set with Mus musculus [1], the Activity entry is “Dose-dependent effect” and the ED50 was found to be 2.35 nmol. Also, the ED50 in the data set with Mus musculus [2] is 22.5 nmol.

The term inhibition denotes the relative decrease from the control value, in per cent. Broadly, the Ki is the equilibrium dissociation constant of an inhibitor or competing ligand from its target. Read a high Ki as lower affinity. The term half-life denotes the time in which the quantity being followed falls by half. A high value points to slow decline. Regarding `Cc1cc(O)cc(C)c1C[C@H](N)C(=O)N1CCc2ccccc2C1C(=O)N[C@@H](Cc1ccccc1)C(=O)N[C@@H](Cc1ccccc1)C(N)=O` (stereo partly drawn) (H-[Dmt][ξTiq(1-COOH)]FF-NH2), the Activity is 46% in data set [3], “Dose-dependent effect” in the data set with Mus musculus [6], 61% in [10] and “Toxic” in the data set on Mus musculus [12]. Moreover, the result in the data set on Mus musculus [4], with Mus musculus [7] and in the data set with Mus musculus [11] was inactive. Besides, in data set [5], the inhibition amounted to 73%. In the data set with Mus musculus [6], the ED50 stood at 21.7 nmol. Moreover, the values for the inhibition constant Ki (on Mu-type opioid receptor; in [9]) were 5 nM and 2 nM, respectively. Further, the half-life at 10 µM in data set [8] is 6.11 min.

The EC50 is the midpoint of the concentration-response curve. As to `Cc1cc(O)cc(C)c1C[C@H](N)C(=O)N1CCc2ccccc2C1C(=O)N[C@@H](Cc1ccccc1)[C@@H](O)C(=O)N[C@@H](Cc1ccccc1)C(N)=O` (stereo partly drawn), the Activity was 30% in data set [3], “Dose-dependent effect” in the data set with Mus musculus [6], 42% in [10] and “Non-toxic” in the data set on Mus musculus [12]. In [5], the inhibition amounted to 66%. For the same compound, the outcome in the data set on Mus musculus [13], in the data set with Mus musculus [16] and in the data set on Mus musculus [18] was inactive. In addition, the EC50 in data set [14] is 23 nM. The ED50 in the data set on Mus musculus [15] worked out at 0.86 nmol; in the data set on Mus musculus [6], 1.98 nmol. Also, the inhibition entry in the data set on Mus musculus [17] is “Active”. The inhibition result in the data set with Mus musculus [19] and with Mus musculus [21] was “inactive” throughout. Moreover, the Ki came out at 8 nM at Mu-type opioid receptor and 0.7 nM in [9]. The compound also showed a half-life at 10 µM in [8] greater than 120 min. Also, in the data set with Mus musculus [20], the result was Active.

These data come from ChEMBL document CHEMBL3407426, “Synthesis and biological evaluations of novel endomorphin analogues containing α-hydroxy-β-phenylalanine (AHPBA) displaying mixed μ/δ opioid receptor agonist and δ opioid receptor antagonist activities” (Eur J Med Chem, 2015).
